Here are results for 4 compounds from paper PMC10671706 (Journal of medicinal chemistry, 2022).

Bridge positions count the residues as written; N and C are the ends. Square brackets hold non-standard residues; d marks the D form. Ends that are not written are not given here. Peptide text beside a SMILES is read from it.

The target of series [1] is human PD-1/PD-L1 interaction (Homo sapiens, UniProt Q9NZQ7). As to the kind of experiment: Protein-based PD-1/PD-L1 blocking assay. The format is binding. Conditions: human PD-L1/PD-1 protein interaction.
The next series concerns CT26 tumor. Description: Anti-tumor activity and survival study in CT26 syngeneic Balb/c mouse model. The series is classed as in vivo. Put shortly: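 CT26 cells (~1×10^6) implanted s.c. in the right flank of male and female Balb/c mice. At 200-250 mm3, mice were split into five groups of 4 female + 4 male. Test compound or anti-mouse PD-L1 antibody 0.5 mg/kg i.p. daily, day 10–18; saline i.p. control. Caliper volume = 1/2 × length × width2. RTV = day 18/day 10 volume; TGI on day 18; survival curves.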

A further series deals with PD-1/PD-L1 complex. Conditions: cited from earlier work.
For the next series, the system named is trypsin. The note with it: cited from earlier work.

Chain of human PD-1/PD-L1 interaction (Q9NZQ7 19-238 limits assumed): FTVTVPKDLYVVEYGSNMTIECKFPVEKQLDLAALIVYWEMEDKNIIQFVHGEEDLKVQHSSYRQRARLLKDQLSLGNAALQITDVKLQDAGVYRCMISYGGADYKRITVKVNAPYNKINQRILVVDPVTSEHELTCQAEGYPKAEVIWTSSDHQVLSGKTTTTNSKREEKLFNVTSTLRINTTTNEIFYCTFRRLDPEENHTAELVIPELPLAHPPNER

Regarding `CC(=O)N[C@H]1CSSC[C@@H](C(=O)N[C@@H](Cc2c[nH]c3ccccc23)C(=O)N[C@@H](CC(N)=O)C(=O)N[C@@H](CC(C)C)C(=O)N[C@@H](CC(N)=O)C(=O)N[C@H](C(N)=O)[C@@H](C)O)NC(=O)[C@H](Cc2ccc(O)cc2)NC(=O)[C@H](Cc2ccc(O)cc2)NC(=O)[C@H](CO)NC(=O)[C@H](CCCNC(=N)N)NC(=O)[C@H](Cc2c[nH]cn2)NC1=O` [C12] (Ac-CHRSYYCWNLNT-NH2; disulfide 1-7; N-terminus and C-terminus assumed), the “increase in the blocking efficiency (normalized against the parent peptide CLP-2)” value in series [1] (peptide at 5 μM) is about 2 fold. The “survival of the mice compared with the saline group” value in the series with CT26 tumor (0.5 mg/kg intraperitoneally daily) was “significant improvement in survival”. Also, the “anti-tumor activity (tumor growth) compared with the saline group” value in the series on CT26 tumor (0.5 mg/kg intraperitoneally daily from day 10 to day 18, CT26 Balb/c mice) is reported as “significant anti-tumor activity”.

In the case of `C[C@@H](O)[C@H](NC(=O)N[C@@H](CC(N)=O)c1nc([C@@H](N)CO)no1)C(=O)O` [CA-170], in the series with PD-1/PD-L1 complex, the “blocking of the formation of the PD-1/PD-L1 complex” value is on record as “could not block the formation of the PD-1/PD-L1 complex”.

For IDR-1018, the “time to degradation in trypsin” value in the series on trypsin is on record as “less than 30 min”.

Consider “d(CNLNWTYYSRHC) ([dC][dN][dL][dN][dW][dT][dY][dY][dS][dR][dH][dC]; cysteine pairing not given here; also: retro-inverso) [retro-inverso sequence of the C7 peptide]”, for which, in series [1] (screening at 5 μM normalized against CLP-2), the “blocking efficiency / blocking activity (in words)” value is reported as “loss of the blocking efficiency”.
